Reference: ChEMBL document CHEMBL5523688, “Selective targeting of human TET1 by cyclic peptide inhibitors: Insights from biochemical profiling” (Bioorg Med Chem, 2024)

Experiments:
[1] = molecular target: Methylcytosine dioxygenase TET1 (Homo sapiens, UniProt Q8NFU7); test: Inhibition of N-terminal 3xFlag-tagged recombinant human TET1 catalytic domain (E1418 to V2136 residues) expressed in baculovirus infected Sf9 cells using 5-methylcytosine as substrate preincubated for 10 mins followed by substrate and DNA-cofactor addition measured after 30 mins by Alphascreen assay; details: read-out: pIC50 (converted)
Sequence of Methylcytosine dioxygenase TET1 (Homo sapiens, UniProt Q8NFU7) (Q8NFU7 whole entry, the tested form may be a part): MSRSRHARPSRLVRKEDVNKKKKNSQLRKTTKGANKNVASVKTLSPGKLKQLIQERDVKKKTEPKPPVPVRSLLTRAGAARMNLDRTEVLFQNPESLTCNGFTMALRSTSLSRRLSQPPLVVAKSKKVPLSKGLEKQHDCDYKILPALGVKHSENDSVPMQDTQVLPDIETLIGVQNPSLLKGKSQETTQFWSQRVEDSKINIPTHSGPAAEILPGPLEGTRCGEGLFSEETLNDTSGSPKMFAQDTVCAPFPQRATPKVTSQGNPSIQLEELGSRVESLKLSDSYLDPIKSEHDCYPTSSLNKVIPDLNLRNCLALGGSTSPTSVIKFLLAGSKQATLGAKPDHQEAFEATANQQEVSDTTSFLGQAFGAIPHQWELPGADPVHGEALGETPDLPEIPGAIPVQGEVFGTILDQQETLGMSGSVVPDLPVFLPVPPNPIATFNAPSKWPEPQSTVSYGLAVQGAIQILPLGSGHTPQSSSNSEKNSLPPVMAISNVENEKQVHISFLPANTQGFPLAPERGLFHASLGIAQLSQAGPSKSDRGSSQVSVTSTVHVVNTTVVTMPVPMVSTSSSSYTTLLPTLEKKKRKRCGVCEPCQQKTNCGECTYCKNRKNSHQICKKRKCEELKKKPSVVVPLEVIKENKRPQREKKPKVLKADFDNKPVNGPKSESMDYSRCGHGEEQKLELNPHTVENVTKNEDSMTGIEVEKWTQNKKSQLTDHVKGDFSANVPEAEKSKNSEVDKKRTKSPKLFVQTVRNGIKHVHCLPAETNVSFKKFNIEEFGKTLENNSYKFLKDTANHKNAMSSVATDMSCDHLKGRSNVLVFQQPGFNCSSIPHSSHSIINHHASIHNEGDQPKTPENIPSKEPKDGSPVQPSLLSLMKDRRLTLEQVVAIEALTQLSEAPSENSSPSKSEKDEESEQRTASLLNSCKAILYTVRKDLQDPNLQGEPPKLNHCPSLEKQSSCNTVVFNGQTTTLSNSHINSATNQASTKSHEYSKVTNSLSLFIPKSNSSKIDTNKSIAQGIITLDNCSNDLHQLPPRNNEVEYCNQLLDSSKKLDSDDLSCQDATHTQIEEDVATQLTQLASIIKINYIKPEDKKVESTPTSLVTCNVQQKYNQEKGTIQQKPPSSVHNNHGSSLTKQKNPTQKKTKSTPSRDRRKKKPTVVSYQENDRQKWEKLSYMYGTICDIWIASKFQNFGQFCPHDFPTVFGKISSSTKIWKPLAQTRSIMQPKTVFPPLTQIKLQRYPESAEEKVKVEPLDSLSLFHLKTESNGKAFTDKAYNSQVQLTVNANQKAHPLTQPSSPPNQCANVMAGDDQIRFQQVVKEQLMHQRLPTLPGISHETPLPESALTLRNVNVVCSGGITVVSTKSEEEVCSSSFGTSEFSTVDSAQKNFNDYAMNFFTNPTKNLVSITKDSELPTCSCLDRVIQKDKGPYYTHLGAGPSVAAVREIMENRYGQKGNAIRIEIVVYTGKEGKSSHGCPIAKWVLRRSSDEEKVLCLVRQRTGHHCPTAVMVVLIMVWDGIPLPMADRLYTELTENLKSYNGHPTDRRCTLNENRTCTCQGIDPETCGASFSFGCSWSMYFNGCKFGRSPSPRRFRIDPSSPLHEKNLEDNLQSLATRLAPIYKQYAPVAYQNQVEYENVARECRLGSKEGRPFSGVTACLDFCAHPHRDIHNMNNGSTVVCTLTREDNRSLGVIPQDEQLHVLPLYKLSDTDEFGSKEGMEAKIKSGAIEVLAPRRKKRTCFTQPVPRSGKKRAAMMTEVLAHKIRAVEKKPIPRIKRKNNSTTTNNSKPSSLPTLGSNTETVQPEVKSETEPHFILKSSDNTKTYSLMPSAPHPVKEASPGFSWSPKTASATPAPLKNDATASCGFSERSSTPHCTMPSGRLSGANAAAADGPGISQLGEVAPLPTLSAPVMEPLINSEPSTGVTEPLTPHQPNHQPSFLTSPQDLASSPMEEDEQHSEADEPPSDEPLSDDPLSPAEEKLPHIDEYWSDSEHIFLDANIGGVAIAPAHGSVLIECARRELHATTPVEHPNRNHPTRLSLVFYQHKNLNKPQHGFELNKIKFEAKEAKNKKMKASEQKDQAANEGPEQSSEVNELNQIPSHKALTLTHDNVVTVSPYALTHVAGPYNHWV
Outline: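 TET1 catalytic domain (E1418–V2136, Sf9 baculovirus) at 2 nM was preincubated 10 min with inhibitor (1% DMSO) in HEPES 50 mM pH 7.3, 150 mM NaCl, 0.1% BSA, 0.01% Tween-20. Reaction was started with ascorbate 200 µM, Fe(II) 20 µM, 2OG 20 µM and 5mC ssDNA 10 nM, run 30 min, then EDTA-quenched. Anti-5hmC antibody with AlphaScreen beads, 45–60 min, luminescence read. Three independent replicates.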

[2] = molecular target: T1, Methylcytosine dioxygenase TET2 (Homo sapiens, UniProt Q6N021); test: (§1) Inhibition of N-terminal His-tagged recombinant human TET2 catalytic domain LCIdel mutant (D1129 to G1936 residues with Y1481 to N1843 replaced by 3 x GGGGS linker) expressed in Escherichia coli BL21 (DE3) using 5-methylcytosine as substrate preincubated for 10 mins followed by substrate and DNA-cofactor addition measured after 10 mins by Alphascreen assay
[3] = molecular target: T1, Methylcytosine dioxygenase TET2; test: as §1, with “after 12” for “after 10”, “by SPE-MS analysis” for “by Alphascreen assay”
[4] = molecular target: Methylcytosine dioxygenase TET3 (Homo sapiens, UniProt O43151); test: Inhibition of recombinant human TET3 catalytic domain (E824 to I1795 residues) expressed in baculovirus infected Sf9 cells using 5-methylcytosine as substrate preincubated for 10 mins followed by substrate and DNA-cofactor addition measured after 10 mins by Alphascreen assay; details: read-out: pIC50 (converted)
[5] = molecular target: Methylcytosine dioxygenase TET1 (Mus musculus, UniProt Q3URK3); test: Inhibition of recombinant mouse TET1 catalytic domain (E1367 to V2039 residues) expressed in baculovirus expression system using 5-methylcytosine as substrate preincubated for 10 mins followed by substrate and DNA-cofactor addition measured after 9 mins by Alphascreen assay
Outline: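 Murine Tet1 catalytic domain (E1367–V2039, High Five baculovirus) at 2 nM was preincubated 10 min with inhibitor (1% DMSO) in HEPES 50 mM pH 7.3, NaCl 150 mM, BSA 0.1%, Tween-20 0.01%. Ascorbate 200 µM, Fe(II) 20 µM, 2OG 20 µM and 5mC ssDNA 10 nM were added; reaction ran 9 min, then EDTA-quenched. AlphaScreen anti-5hmC detection by luminescence.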

[6] = tested on: Methylcytosine dioxygenase TET2 (Homo sapiens), Q6N021 [UNDEFINED MUTATION]; details: time 20.0 min

Row | IC50 [1] [µM] | IC50 [4] [µM] | IC50 [5] [µM] | deltapIC50 [6] | SMILES | pIC50 [2] | pIC50 [3]
1 | 0.692 | 18.2 | 27.5 | 0.2 | CC[C@H](C)[C@@H]1NC(=O)[C@H](CO)NC(=O)[C@H](CCCNC(=N)N)NC(=O)[C@H](CC(C)C)NC(=O)[C@H](Cc2c[nH]cn2)NC(=O)[C@H](CC(C)C)NC(=O)[C@@H]2CCCN2C(=O)[C@H]([C@@H](C)CC)NC(=O)[C@@H](Cc2c[nH]c3ccccc23)NC(=O)CSC[C@@H](C(N)=O)NC(=O)[C@H](CO)NC(=O)[C@H](CCCNC(=N)N)NC(=O)CNC(=O)[C@H](CC(N)=O)NC(=O)[C@H](Cc2ccc(O)cc2)NC(=O)[C@H](C)NC(=O)[C@H](CC(C)C)NC1=O | 4.65 | 4.85
2 | 0.603 | 0.692 | 1.05 | -0.63 | CC[C@H](C)[C@@H]1NC(=O)[C@H](Cc2c[nH]c3ccccc23)NC(=O)[C@H](Cc2c[nH]c3ccccc23)NC(=O)[C@H]([C@@H](C)O)NC(=O)[C@H](Cc2ccc(O)cc2)NC(=O)[C@H](CC(N)=O)NC(=O)[C@H](Cc2ccc(O)cc2)NC(=O)[C@H](Cc2ccc(O)cc2)NC(=O)[C@H](CC(C)C)NC(=O)[C@H](CCCCN)NC(=O)[C@@H](Cc2c[nH]c3ccccc23)NC(=O)CSC[C@@H](C(N)=O)NC1=O | 6.03 | 5.4
3 | 44.7 | 31.6 | 38.9 | > 1.44 | CC[C@H](C)[C@@H]1NC(=O)[C@H](Cc2ccc(O)cc2)NC(=O)[C@H](Cc2ccc(O)cc2)NC(=O)[C@H](C(C)C)NC(=O)[C@@H](Cc2ccc(O)cc2)NC(=O)CSC[C@@H](C(N)=O)NC(=O)[C@H]([C@@H](C)O)NC(=O)[C@H](CCC(=O)O)NC(=O)[C@H](Cc2ccccc2)NC(=O)[C@H](C(C)C)NC(=O)[C@H](C)NC(=O)[C@H](CCCNC(=N)N)NC(=O)[C@H](CS)NC(=O)[C@H](Cc2c[nH]c3ccccc23)NC(=O)[C@H](Cc2c[nH]c3ccccc23)NC(=O)[C@@H]2CCCN2C1=O | < 4 | 5.44
4 | 0.174 | 2.4 | 3.47 | -0.3 | CC(C)C[C@@H]1NC(=O)[C@H](Cc2ccc(O)cc2)NC(=O)[C@H](Cc2c[nH]c3ccccc23)NC(=O)[C@@H](Cc2ccc(O)cc2)NC(=O)CSC[C@@H](C(N)=O)NC(=O)[C@H](Cc2ccccc2)NC(=O)[C@H](Cc2c[nH]c3ccccc23)NC(=O)[C@@H]2CCCN2C(=O)[C@H](C(C)C)NC(=O)[C@H](CCCNC(=N)N)NC(=O)[C@H](Cc2ccc(O)cc2)NC(=O)[C@H](CO)NC(=O)[C@@H]2CCCN2C1=O | 5.49 | 5.19
5 | 0.794 | 3.55 | 4.37 | -0.79 | C[C@@H]1NC(=O)[C@H](Cc2c[nH]c3ccccc23)NC(=O)[C@H](Cc2ccc(O)cc2)NC(=O)[C@H](Cc2ccc(O)cc2)NC(=O)[C@H](CCCCN)NC(=O)[C@H](CC(=O)O)NC(=O)[C@H]([C@@H](C)O)NC(=O)[C@@H](Cc2c[nH]c3ccccc23)NC(=O)CSC[C@@H](C(N)=O)NC(=O)[C@H](CO)NC(=O)[C@H](Cc2c[nH]c3ccccc23)NC(=O)[C@H](Cc2c[nH]c3ccccc23)NC(=O)[C@H]([C@@H](C)O)NC(=O)[C@H](Cc2ccc(O)cc2)NC1=O | 5.41 | 4.62
6 | 70.8 | 30.9 |  |  | CC[C@H](C)[C@H](NC(=O)[C@H](CC(C)C)NC(=O)[C@@H](Cc1ccc(O)cc1)NC(C)=O)C(=O)N[C@@H](Cc1ccc(O)cc1)C(=O)N[C@@H](C)C(=O)N[C@@H](Cc1ccc(O)cc1)C(=O)N[C@@H](Cc1ccc(O)cc1)C(=O)N[C@H](C(=O)N[C@@H](Cc1c[nH]c2ccccc12)C(=O)N[C@@H](Cc1c[nH]c2ccccc12)C(=O)N[C@@H](CCC(=O)O)C(=O)N[C@@H](Cc1cnc[nH]1)C(=O)N[C@@H](CO)C(=O)N[C@@H](CS)C(N)=O)[C@@H](C)O | < 4 | 
